The source made the active and inactive calls. No cut-off for these calls is given here.

For series [1], the target named is T1, Tyrosine-protein kinase JAK3 (Homo sapiens, UniProt P52333).
T1 sequence (P52333 whole entry): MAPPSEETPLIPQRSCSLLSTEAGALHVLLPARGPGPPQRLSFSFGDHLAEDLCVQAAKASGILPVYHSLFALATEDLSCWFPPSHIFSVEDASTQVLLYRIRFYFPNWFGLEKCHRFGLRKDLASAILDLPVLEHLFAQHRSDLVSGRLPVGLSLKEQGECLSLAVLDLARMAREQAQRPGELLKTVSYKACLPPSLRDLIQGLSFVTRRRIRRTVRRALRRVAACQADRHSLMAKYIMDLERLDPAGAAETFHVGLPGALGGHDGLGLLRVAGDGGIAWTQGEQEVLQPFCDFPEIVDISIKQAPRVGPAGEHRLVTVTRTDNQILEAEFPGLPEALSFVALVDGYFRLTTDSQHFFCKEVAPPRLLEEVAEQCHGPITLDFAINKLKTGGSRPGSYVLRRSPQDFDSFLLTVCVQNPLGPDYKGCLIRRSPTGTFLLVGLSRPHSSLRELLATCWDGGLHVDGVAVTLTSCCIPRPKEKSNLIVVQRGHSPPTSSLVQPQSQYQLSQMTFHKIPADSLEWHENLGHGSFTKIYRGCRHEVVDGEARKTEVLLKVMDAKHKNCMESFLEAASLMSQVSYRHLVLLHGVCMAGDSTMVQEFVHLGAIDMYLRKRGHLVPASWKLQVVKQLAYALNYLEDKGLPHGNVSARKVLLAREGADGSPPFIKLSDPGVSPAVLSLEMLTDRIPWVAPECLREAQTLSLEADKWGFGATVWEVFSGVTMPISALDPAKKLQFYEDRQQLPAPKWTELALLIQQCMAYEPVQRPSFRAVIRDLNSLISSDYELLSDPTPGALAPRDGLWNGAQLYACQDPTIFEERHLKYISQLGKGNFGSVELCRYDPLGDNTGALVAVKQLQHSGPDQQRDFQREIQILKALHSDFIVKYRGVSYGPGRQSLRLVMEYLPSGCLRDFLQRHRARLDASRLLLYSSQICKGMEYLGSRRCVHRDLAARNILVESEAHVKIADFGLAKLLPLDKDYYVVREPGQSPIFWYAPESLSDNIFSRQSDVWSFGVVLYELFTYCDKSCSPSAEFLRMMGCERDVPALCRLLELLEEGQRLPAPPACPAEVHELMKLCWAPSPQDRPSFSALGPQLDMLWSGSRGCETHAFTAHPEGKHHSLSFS
Briefly: Inhibition of JAK3 (unknown origin) in presence of Mg/ATP mixture by [gamma p33]-ATP based radiometric assay.

The target of series [2] is Tyrosine-protein kinase Lyn (Homo sapiens) (UniProt P07948). The series can be described thus: Inhibition of LYN (unknown origin). In outline: (§1)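 Kinase panel profiling (KinaseProfile, run by an outside contractor). The inhibitor was tested at 1 μM in duplicate against DMSO control. The value is % control, the percentage of kinase activity remaining.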
Sequence of Tyrosine-protein kinase Lyn (Homo sapiens) (P07948 2-512 limits assumed): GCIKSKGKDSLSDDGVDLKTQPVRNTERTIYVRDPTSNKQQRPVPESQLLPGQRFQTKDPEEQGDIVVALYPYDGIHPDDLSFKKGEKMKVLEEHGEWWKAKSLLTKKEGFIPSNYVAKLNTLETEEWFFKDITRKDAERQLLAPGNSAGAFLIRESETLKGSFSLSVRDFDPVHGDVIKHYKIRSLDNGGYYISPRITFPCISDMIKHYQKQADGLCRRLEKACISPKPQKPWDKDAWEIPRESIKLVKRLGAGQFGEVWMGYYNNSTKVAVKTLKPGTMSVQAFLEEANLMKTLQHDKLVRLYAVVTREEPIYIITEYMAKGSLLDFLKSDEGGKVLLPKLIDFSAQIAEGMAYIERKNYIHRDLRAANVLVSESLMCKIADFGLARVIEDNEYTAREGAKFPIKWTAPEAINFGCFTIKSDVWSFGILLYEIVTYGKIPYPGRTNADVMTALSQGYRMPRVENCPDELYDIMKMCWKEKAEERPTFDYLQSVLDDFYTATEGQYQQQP
The target of series [3] is Tyrosine-protein kinase JAK1 (Homo sapiens, UniProt P23458). The series can be described thus: Inhibition of JAK1 (unknown origin) in presence of Mg/ATP mixture by [gamma p33]-ATP based radiometric assay. In a few lines: (§2)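 IC50 values determined by Eurofins Discovery.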
Sequence of Tyrosine-protein kinase JAK1 (P23458 whole entry): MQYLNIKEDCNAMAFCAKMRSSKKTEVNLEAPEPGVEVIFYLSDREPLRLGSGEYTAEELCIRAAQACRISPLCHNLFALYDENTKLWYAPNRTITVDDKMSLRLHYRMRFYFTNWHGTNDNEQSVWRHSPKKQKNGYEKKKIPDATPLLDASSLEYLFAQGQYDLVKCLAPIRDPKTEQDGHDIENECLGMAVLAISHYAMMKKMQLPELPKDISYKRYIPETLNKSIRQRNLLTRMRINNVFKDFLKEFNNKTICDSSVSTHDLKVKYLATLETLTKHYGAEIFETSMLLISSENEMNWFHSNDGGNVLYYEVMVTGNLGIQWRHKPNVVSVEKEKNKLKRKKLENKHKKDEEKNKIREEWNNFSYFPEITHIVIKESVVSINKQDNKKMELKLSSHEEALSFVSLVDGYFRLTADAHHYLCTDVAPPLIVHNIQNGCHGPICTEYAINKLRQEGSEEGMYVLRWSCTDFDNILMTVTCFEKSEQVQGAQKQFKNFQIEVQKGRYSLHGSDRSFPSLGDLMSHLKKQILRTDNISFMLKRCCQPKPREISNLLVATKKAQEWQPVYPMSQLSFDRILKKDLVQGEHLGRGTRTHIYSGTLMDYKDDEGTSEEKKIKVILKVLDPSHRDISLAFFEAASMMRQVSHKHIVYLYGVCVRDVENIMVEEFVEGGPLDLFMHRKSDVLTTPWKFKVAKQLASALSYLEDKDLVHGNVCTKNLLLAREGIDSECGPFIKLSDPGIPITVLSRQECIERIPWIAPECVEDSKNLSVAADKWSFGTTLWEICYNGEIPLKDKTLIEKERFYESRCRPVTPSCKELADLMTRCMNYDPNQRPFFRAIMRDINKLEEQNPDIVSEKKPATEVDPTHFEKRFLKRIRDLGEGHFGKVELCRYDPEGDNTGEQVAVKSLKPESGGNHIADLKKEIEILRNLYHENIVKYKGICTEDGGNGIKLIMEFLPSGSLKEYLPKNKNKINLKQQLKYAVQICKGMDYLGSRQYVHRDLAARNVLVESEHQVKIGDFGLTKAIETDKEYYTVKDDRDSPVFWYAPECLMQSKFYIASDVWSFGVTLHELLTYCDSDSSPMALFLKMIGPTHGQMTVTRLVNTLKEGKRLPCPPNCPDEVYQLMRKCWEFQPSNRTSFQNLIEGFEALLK
Series [4] has as its target Non-receptor tyrosine-protein kinase TYK2 (Homo sapiens, UniProt P29597). Briefly: Inhibition of TYK2 (unknown origin) in presence of Mg/ATP mixture by [gamma p33]-ATP based radiometric assay.
The target in series [5] is Tyrosine-protein kinase Lck (Homo sapiens) (UniProt P06239). Briefly: Inhibition of LCK (unknown origin). In a few lines:
as §1

The subject of series [6] is BaF3. Briefly: Inhibition of JAK2/STAT signaling pathway in mouse BaF3 cells harbouring JAK2 V617F mutant assessed as reduction in JAK2 phosphorylation by Western blot analysis. The class given is cell-based. The following applies: dose 10-1000 nM. In outline: (§3)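 Ba/F3 JAK2V617F cells treated with compound at increasing concentrations. Phosphorylation levels of JAK2, STAT3, STAT5 and AKT assessed by Western blot.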
On the technique in general: Immunoblotting shows a protein as a band on a membrane.

The target in series [7] is Tyrosine-protein kinase JAK2 (Homo sapiens, UniProt O60674). The series can be described thus: Inhibition of JAK2 (unknown origin) in presence of Mg/ATP mixture by [gamma p33]-ATP based radiometric assay. In a few lines:
as §2

The target in series [8] is T2, Receptor-type tyrosine-protein kinase FLT3 (Homo sapiens, UniProt P36888).
T2 sequence (P36888 whole entry): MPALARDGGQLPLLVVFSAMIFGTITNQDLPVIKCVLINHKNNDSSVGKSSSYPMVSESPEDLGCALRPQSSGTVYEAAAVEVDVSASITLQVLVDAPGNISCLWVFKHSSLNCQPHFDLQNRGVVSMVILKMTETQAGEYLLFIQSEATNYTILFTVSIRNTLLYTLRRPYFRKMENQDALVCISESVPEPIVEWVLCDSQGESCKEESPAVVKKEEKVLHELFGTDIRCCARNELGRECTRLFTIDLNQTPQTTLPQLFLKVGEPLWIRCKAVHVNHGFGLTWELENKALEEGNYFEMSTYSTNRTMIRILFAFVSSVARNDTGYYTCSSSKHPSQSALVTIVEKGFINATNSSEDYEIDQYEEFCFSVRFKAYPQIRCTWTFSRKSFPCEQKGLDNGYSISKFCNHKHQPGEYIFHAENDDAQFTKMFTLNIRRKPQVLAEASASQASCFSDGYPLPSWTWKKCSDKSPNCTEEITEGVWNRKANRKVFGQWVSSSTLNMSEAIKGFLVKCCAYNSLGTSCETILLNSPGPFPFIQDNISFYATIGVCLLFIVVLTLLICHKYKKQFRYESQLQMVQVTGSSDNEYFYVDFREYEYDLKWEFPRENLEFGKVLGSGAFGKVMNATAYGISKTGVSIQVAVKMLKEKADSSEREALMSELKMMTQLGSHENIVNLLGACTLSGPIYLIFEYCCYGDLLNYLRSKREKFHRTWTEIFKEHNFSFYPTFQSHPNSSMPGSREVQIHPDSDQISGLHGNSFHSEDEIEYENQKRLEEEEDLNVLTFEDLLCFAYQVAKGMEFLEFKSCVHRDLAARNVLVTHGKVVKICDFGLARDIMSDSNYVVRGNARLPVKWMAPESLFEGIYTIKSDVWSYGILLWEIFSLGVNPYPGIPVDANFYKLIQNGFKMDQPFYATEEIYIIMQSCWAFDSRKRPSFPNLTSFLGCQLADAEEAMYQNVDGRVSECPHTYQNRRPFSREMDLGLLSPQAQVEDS
The series can be described thus: Inhibition of FLT3 in human MOLM-13 cells. The class given is cell-based. In outline:
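Cell proliferation assay. IC50 is the concentration that inhibits proliferation by 50%, taken from dose–response curves. Mean ± SEM of at least three independent experiments.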

A short description of series [9]: Oral bioavailability in Sprague-Dawley rat at 5 mg/kg measured upto 24 hrs by LC-MS/MS analysis. The class given is ADME, organism-based. To be noted: in vivo. In a few lines: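 Sprague–Dawley rats, n = 5 per group, dosed at 5 mg/kg as a solution in 2% ethanol and 1% Tween 80, pH 5.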
In series [10] the test system is BaF3. Briefly: Inhibition of JAK2/STAT signaling pathway in mouse BaF3 cells harbouring JAK2 V617F mutant assessed as reduction in AKT phosphorylation at 10 to 1000 nM by Western blot analysis. The following applies: dose 10-1000 nM. The series is classed as cell-based. In outline:
as §3

Sequence of Non-receptor tyrosine-protein kinase TYK2 (P29597 whole entry): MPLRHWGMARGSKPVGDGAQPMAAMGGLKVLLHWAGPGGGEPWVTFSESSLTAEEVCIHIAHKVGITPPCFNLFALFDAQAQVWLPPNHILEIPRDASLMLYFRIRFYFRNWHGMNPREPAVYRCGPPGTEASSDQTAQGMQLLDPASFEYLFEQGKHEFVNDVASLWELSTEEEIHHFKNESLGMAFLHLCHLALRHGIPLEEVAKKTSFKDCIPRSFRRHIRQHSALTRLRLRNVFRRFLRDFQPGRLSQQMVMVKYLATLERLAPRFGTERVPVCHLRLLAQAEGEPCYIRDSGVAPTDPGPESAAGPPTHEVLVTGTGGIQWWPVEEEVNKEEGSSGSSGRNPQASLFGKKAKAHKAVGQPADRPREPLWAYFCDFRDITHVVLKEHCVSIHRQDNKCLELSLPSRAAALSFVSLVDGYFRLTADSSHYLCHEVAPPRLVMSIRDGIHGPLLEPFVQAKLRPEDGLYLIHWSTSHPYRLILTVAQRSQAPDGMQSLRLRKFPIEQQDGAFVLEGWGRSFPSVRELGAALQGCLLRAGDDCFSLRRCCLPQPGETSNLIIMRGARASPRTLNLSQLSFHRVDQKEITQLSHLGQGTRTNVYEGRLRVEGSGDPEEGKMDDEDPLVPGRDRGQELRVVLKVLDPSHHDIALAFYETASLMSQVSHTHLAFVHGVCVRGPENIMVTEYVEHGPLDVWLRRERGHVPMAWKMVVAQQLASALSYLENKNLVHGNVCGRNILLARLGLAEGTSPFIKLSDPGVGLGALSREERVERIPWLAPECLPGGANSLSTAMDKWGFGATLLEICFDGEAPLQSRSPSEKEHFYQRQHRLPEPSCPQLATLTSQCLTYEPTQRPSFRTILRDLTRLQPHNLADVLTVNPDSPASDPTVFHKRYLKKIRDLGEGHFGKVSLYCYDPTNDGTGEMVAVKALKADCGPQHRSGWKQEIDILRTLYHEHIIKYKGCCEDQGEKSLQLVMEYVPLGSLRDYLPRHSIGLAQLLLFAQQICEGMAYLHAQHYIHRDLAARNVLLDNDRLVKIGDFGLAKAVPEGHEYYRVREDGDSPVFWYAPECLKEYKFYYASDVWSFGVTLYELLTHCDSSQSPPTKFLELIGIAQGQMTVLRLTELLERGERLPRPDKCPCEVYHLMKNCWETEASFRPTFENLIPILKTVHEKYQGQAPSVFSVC
Sequence of Tyrosine-protein kinase Lck (Homo sapiens) (P06239 2-509 limits assumed): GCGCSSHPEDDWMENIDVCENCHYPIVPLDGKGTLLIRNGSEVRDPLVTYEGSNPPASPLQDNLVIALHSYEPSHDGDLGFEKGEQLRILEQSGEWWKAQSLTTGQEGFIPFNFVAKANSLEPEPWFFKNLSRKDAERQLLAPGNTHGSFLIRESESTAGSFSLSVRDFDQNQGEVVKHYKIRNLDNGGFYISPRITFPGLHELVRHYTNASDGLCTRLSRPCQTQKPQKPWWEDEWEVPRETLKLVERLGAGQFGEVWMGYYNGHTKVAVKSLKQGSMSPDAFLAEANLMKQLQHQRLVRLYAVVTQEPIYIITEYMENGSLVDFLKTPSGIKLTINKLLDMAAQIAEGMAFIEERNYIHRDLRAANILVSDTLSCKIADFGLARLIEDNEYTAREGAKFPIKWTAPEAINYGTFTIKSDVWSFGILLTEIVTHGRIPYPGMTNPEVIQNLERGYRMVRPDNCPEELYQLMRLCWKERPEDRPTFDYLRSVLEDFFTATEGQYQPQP
Sequence of Tyrosine-protein kinase JAK2 (O60674 whole entry): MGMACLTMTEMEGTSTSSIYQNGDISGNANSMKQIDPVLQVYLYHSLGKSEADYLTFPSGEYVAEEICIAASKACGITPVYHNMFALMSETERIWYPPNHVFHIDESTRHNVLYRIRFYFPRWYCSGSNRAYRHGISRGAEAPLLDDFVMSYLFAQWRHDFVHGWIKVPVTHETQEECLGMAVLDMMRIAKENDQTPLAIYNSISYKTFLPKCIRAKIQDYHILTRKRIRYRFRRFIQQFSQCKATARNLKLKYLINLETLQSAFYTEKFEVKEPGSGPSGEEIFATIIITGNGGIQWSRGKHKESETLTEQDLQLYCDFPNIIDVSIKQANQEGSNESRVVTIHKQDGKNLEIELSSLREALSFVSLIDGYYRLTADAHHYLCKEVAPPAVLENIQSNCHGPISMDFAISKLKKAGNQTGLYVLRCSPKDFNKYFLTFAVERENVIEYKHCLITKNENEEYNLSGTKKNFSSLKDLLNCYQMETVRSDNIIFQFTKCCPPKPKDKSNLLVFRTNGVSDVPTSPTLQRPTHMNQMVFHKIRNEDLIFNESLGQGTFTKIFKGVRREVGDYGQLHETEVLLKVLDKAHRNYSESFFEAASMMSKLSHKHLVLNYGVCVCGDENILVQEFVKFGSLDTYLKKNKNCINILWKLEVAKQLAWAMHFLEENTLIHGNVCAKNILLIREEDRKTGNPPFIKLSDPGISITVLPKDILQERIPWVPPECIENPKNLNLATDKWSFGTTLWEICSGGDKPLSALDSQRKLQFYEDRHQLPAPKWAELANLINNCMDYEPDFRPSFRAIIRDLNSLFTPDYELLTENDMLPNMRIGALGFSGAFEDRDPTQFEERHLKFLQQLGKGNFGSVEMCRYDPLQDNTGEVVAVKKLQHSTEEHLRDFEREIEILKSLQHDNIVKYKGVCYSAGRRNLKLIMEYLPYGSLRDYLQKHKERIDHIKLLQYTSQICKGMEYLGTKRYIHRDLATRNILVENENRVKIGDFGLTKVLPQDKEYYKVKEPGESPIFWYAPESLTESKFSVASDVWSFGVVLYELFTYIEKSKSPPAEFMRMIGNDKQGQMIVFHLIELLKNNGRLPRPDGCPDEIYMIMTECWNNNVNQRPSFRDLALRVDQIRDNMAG

The term IC50 denotes the concentration at which inhibition is half-maximal. By bioavailability is commonly meant dose-corrected exposure relative to a reference, in per cent. Low values mean poor availability, high ones good availability. For `C=CS(=O)(=O)NCc1ccc(Nc2ncc(C)c(-c3cnn(C(C)C)c3)n2)cc1`, the IC50 in series [1] is 273 nM; in series [3], 193 nM; in series [4], 206 nM; in [7] it was 5 nM; in series [8], 583 nM. Also, the inhibition entry (in series [2]; in series [5]; with BaF3 [10]) was “Active” each time. The inhibition result with BaF3 [6] is “Dose-Dependent Effect”. In addition, the bioavailability in [9] turned out to be 41.1%.
